“And” between values parts separate entries of the source, which are not always exact repeats. Equal entries are not always repeated.
How the values were obtained:
Type in all cases: toxicity, cell-based
Fibroblast = experiment: Multiplex assay against human fibroblast
Procedure, shortened: (§1)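 On a CQ1 microscope at 37°C and 5% CO2, live cells were imaged after compound addition. They had been stained at seeding with Hoechst33342, BioTracker Green Microtubule Cytoskeleton Dye, MitoTracker Red and Annexin V Alexa Fluor 680. CellPathfinder machine-learning gating assigned cells to Hoechst high-intensity objects or normal cells, normal cells to healthy, pyknosed or fragmented nuclei, and pyknosed cells to mitotic or apoptotic. Tubulin, mitochondrial-mass and membrane-permeability phenotypes are per cents of healthy-nucleus cells.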

HEK-293T = experiment: Multiplex assay against HEK293T; conditions: human; procedure, shortened: as §1
U2OS = experiment: Multiplex assay against U2OS; conditions: human; procedure, shortened: as §1
[1] = 12 h, 1 µM, compound concentration 1 uM
[2] = 12 h, 10 µM, compound concentration 10 uM
[3] = 24 h, 1 µM, compound concentration 1 uM
[4] = 24 h, 10 µM, compound concentration 10 uM
[5] = 48 h, 1 µM, compound concentration 1 uM
[6] = 48 h, 10 µM, compound concentration 10 uM

SMILES: COc1ccccc1N1CCN(CCCCNC(=O)c2ccc3ccccc3c2)CC1.Cl
- Population Apoptotic (%) (Fibroblast; [1]): 52% and 40%
- Population Fragmented Nuclei (%) (Fibroblast; [1]): 19% and 20%
- Population Healthy Nuclei (%) (Fibroblast; [1]): 68% and 63%
- Population Mitotic Cells (%) (Fibroblast; [1]): 47% and 59%
- Population Normal (%) (Fibroblast; [1]): 95% and 96%
- Population Tubulin-Different-Phenotype (%) (Fibroblast; [1]): 35% and 42%
- Total Cell Count (Fibroblast; [1]): 194 and 148
- Population Apoptotic (%) (Fibroblast; [2]): 58% and 39%
- Population Fragmented Nuclei (%) (Fibroblast; [2]): 32% and 40%
- Population Healthy Nuclei (%) (Fibroblast; [2]): 52% and 34%
- Population Mitotic Cells (%) (Fibroblast; [2]): 41% and 60%
- Population Normal (%) (Fibroblast; [2]): 96% and 89%
- Population Tubulin-Different-Phenotype (%) (Fibroblast; [2]): 79% and 90%
- Total Cell Count (Fibroblast; [2]): 194 and 144
- Population Apoptotic (%) (Fibroblast; [3]): 39% and 60%
- Population Fragmented Nuclei (%) (Fibroblast; [3]): 14% and 26%
- Population Healthy Nuclei (%) (Fibroblast; [3]): 73% and 60%
- Population Mitotic Cells (%) (Fibroblast; [3]): 60% and 40%
- Population Normal (%) (Fibroblast; [3]): 98% and 96%
- Population Tubulin-Different-Phenotype (%) (Fibroblast; [3]): 31% and 40%
- Total Cell Count (Fibroblast; [3]): 193 and 156
- Population Apoptotic (%) (Fibroblast; [4]): 66% and 69%
- Population Fragmented Nuclei (%) (Fibroblast; [4]): 32% and 41%
- Population Healthy Nuclei (%) (Fibroblast; [4]): 56% and 41%
- Population Mitotic Cells (%) (Fibroblast; [4]): 33% and 30%
- Population Normal (%) (Fibroblast; [4]): 95% and 91%
- Population Tubulin-Different-Phenotype (%) (Fibroblast; [4]): 85% and 81%
- Total Cell Count (Fibroblast; [4]): 206 and 154
- Population Apoptotic (%) (Fibroblast; [5]): 42% and 29%
- Population Fragmented Nuclei (%) (Fibroblast; [5]): 21% and 34%
- Population Healthy Nuclei (%) (Fibroblast; [5]): 70% and 54%
- Population Mitotic Cells (%) (Fibroblast; [5]): 57% and 70%
- Population Normal (%) (Fibroblast; [5]): 96% and 95%
- Population Tubulin-Different-Phenotype (%) (Fibroblast; [5]): 38% and 39%
- Total Cell Count (Fibroblast; [5]): 199 and 167
- Population Apoptotic (%) (Fibroblast; [6]): 73% and 75%
- Population Fragmented Nuclei (%) (Fibroblast; [6]): 33% and 38%
- Population Healthy Nuclei (%) (Fibroblast; [6]): 57% and 56%
- Population Mitotic Cells (%) (Fibroblast; [6]): 26% and 25%
- Population Tubulin-Different-Phenotype (%) (Fibroblast; [6]): 89% and 82%
- Total Cell Count (Fibroblast; [6]): 224 and 168
- Population Apoptotic (%) (HEK-293T; [1]): 45% and 36%
- Population Fragmented Nuclei (%) (HEK-293T; [1]): 7% and 6%
- Population Healthy Nuclei (%) (HEK-293T; [1]): 81% and 79%
- Population Hoechst High Intensity Objects (%) (HEK-293T; [1]): 6% and 5%
- Population Mitochondria Different-Phenotype (%) (HEK-293T; [1]): 53% and 76%
- Population Mitotic Cells (%) (HEK-293T; [1]): 54% and 63%
- Population Normal (%) (HEK-293T; [1]): 93% and 94%
- Population Tubulin-Different-Phenotype (%) (HEK-293T; [1]): 41% and 35%
- Total Cell Count (HEK-293T; [1]): 430 and 354
- Population Apoptotic (%) (HEK-293T; [2]): 71% and 70%
- Population Fragmented Nuclei (%) (HEK-293T; [2]): 4% and 7%
- Population Healthy Nuclei (%) (HEK-293T; [2]): 69% and 75%
- Population Hoechst High Intensity Objects (%) (HEK-293T; [2]): 16% and 15%
- Population Mitochondria Different-Phenotype (%) (HEK-293T; [2]): 90% and 93%
- Population Mitotic Cells (%) (HEK-293T; [2]): 28% and 29%
- Population Normal (%) (HEK-293T; [2]): 83% and 84%
- Population Tubulin-Different-Phenotype (%) (HEK-293T; [2]): 75% and 72%
- Total Cell Count (HEK-293T; [2]): 321 and 256
- Population Apoptotic (%) (HEK-293T; [3]): 27% and 36%
- Population Fragmented Nuclei (%) (HEK-293T; [3]): 8% and 7%
- Population Healthy Nuclei (%) (HEK-293T; [3]): 78% and 82%
- Population Hoechst High Intensity Objects (%) (HEK-293T; [3]): 6%
- Population Mitochondria Different-Phenotype (%) (HEK-293T; [3]): 38% and 62%
- Population Mitotic Cells (%) (HEK-293T; [3]): 72% and 63%
- Population Normal (%) (HEK-293T; [3]): 93%
- Population Tubulin-Different-Phenotype (%) (HEK-293T; [3]): 32% and 26%
- Total Cell Count (HEK-293T; [3]): 561 and 444
- Population Apoptotic (%) (HEK-293T; [4]): 56% and 60%
- Population Fragmented Nuclei (%) (HEK-293T; [4]): 7% and 10%
- Population Healthy Nuclei (%) (HEK-293T; [4]): 74% and 69%
- Population Hoechst High Intensity Objects (%) (HEK-293T; [4]): 13% and 17%
- Population Mitochondria Different-Phenotype (%) (HEK-293T; [4]): 96% and 94%
- Population Mitotic Cells (%) (HEK-293T; [4]): 43% and 39%
- Population Normal (%) (HEK-293T; [4]): 86% and 82%
- Population Tubulin-Different-Phenotype (%) (HEK-293T; [4]): 87% and 66%
- Total Cell Count (HEK-293T; [4]): 393 and 276
- Population Apoptotic (%) (HEK-293T; [5]): 20% and 46%
- Population Healthy Nuclei (%) (HEK-293T; [5]): 81% and 78%
- Population Hoechst High Intensity Objects (%) (HEK-293T; [5]): 3% and 5%
- Population Mitochondria Different-Phenotype (%) (HEK-293T; [5]): 34% and 37%
- Population Mitotic Cells (%) (HEK-293T; [5]): 79% and 53%
- Population Normal (%) (HEK-293T; [5]): 96% and 94%
- Population Tubulin-Different-Phenotype (%) (HEK-293T; [5]): 20% and 22%
- Total Cell Count (HEK-293T; [5]): 841 and 635
- Population Apoptotic (%) (HEK-293T; [6]): 60% and 78%
- Population Fragmented Nuclei (%) (HEK-293T; [6]): 8%
- Population Healthy Nuclei (%) (HEK-293T; [6]): 77% and 78%
- Population Hoechst High Intensity Objects (%) (HEK-293T; [6]): 8% and 10%
- Population Mitochondria Different-Phenotype (%) (HEK-293T; [6]): 88% and 92%
- Population Mitotic Cells (%) (HEK-293T; [6]): 40% and 21%
- Population Normal (%) (HEK-293T; [6]): 91% and 89%
- Population Tubulin-Different-Phenotype (%) (HEK-293T; [6]): 73% and 71%
- Total Cell Count (HEK-293T; [6]): 519 and 329
- Population Apoptotic (%) (U2OS; [1]): 68% and 42%
- Population Fragmented Nuclei (%) (U2OS; [1]): 18% and 17%
- Population Healthy Nuclei (%) (U2OS; [1]): 69% and 75%
- Population Mitochondria Different-Phenotype (%) (U2OS; [1]): 8% and 15%
- Population Mitotic Cells (%) (U2OS; [1]): 31% and 57%
- Population Normal (%) (U2OS; [1]): 95% and 97%
- Total Cell Count (U2OS; [1]): 243 and 99
- Population Apoptotic (%) (U2OS; [2]): 78% and 65%
- Population Fragmented Nuclei (%) (U2OS; [2]): 30% and 17%
- Population Healthy Nuclei (%) (U2OS; [2]): 39% and 51%
- Population Mitochondria Different-Phenotype (%) (U2OS; [2]): 80% and 94%
- Population Mitotic Cells (%) (U2OS; [2]): 21% and 34%
- Population Normal (%) (U2OS; [2]): 91% and 93%
- Population Pyknosed Nuclei (%) (U2OS; [2]): 30%
- Total Cell Count (U2OS; [2]): 222 and 111
- Population Apoptotic (%) (U2OS; [3]): 78% and 80%
- Population Fragmented Nuclei (%) (U2OS; [3]): 18% and 21%
- Population Healthy Nuclei (%) (U2OS; [3]): 68%
- Population Mitochondria Different-Phenotype (%) (U2OS; [3]): 9% and 11%
- Population Mitotic Cells (%) (U2OS; [3]): 21% and 20%
- Population Normal (%) (U2OS; [3]): 96% and 98%
- Population Pyknosed Nuclei (%) (U2OS; [3]): 9%
- Total Cell Count (U2OS; [3]): 262 and 103
- Population Apoptotic (%) (U2OS; [4]): 90% and 100%
- Population Fragmented Nuclei (%) (U2OS; [4]): 35% and 19%
- Population Healthy Nuclei (%) (U2OS; [4]): 32% and 61%
- Population Mitochondria Different-Phenotype (%) (U2OS; [4]): 78% and 93%
- Population Mitotic Cells (%) (U2OS; [4]): 10% and 0%
- Population Normal (%) (U2OS; [4]): 93%
- Population Pyknosed Nuclei (%) (U2OS; [4]): 31%
- Total Cell Count (U2OS; [4]): 234 and 125
- Population Apoptotic (%) (U2OS; [5]): 72% and 88%
- Population Fragmented Nuclei (%) (U2OS; [5]): 19% and 17%
- Population Healthy Nuclei (%) (U2OS; [5]): 71% and 64%
- Population Mitochondria Different-Phenotype (%) (U2OS; [5]): 3%
- Population Mitotic Cells (%) (U2OS; [5]): 27% and 12%
- Population Normal (%) (U2OS; [5]): 95% and 96%
- Population Pyknosed Nuclei (%) (U2OS; [5]): 9%
- Total Cell Count (U2OS; [5]): 362 and 144
- Population Apoptotic (%) (U2OS; [6]): 93% and 86%
- Population Fragmented Nuclei (%) (U2OS; [6]): 38% and 23%
- Population Healthy Nuclei (%) (U2OS; [6]): 27% and 37%
- Population Mitochondria Different-Phenotype (%) (U2OS; [6]): 69% and 77%
- Population Mitotic Cells (%) (U2OS; [6]): 6% and 13%
- Population Normal (%) (U2OS; [6]): 91% and 87%
- Population Pyknosed Nuclei (%) (U2OS; [6]): 34% and 39%
- Total Cell Count (U2OS; [6]): 256 and 111

Reference: ChEMBL document CHEMBL5724801, “EUbOPEN Chemogenomics Library - Multiplex” (2024)
